Where “and” joins values, the source holds several entries; their conditions need not be identical. Identical values can stand only once.

The test system of the first experiment is HL-60. The experiment can be described thus: Ability to inhibit human leukemic HL-60 cell growth in culture. It is filed as functional, cell-based. The settings on record: Homo sapiens, HL-60. A digest of the protocol:
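HL-60 cells seeded at 1.5 × 10^5/mL in RPMI 1640 and exposed to compound at 0.0025–0.05 mg/mL (in 0.1% DMSO). Incubation was 72 h at 37 °C under humidified 5% CO2. Viable cells were counted by trypan blue exclusion on a hemocytometer. IC50 was the median-effect concentration, taken from a median-effect plot of fractional inhibition over three to five dose-effect levels.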
`COc1c(OC)c(OC)c2c(c1O)c(=O)c1ccc([N+](=O)[O-])cc1n2C`: the half-maximal inhibitory concentration (IC50) was over 100 µM. In turn, `COc1c(OC)c(OC)c2c(c1O)c(=O)c1ccc(N(C)C)cc1n2C` returned a half-inhibitory concentration (IC50) of 9.4 µM.

On to `COc1cc2c(c3c1c(=O)c1ccccc1n3C)C=CC(C)(C)O2` [ACRONINE], for which the IC50 was found to be 26.2 µM. `COc1c(OC)c(OC)c2c(c1O)c(=O)c1cc([N+](=O)[O-])ccc1n2C`: the IC50 is over 100 µM. For the compound `COc1ccc2c(=O)c3c(O)c(OC)c(OC)c(OC)c3n(C)c2c1OC`, the IC50 is 3.4 µM. Same read-out and setting: for `COc1c(OC)c(OC)c2c(c1O)c(=O)c1cc(N)ccc1n2C` the value was 44.4 µM; for `COc1ccc2c(=O)c3c(OC)c(OC)c(OC)c(OC)c3n(C)c2c1OC`, 23.3 µM; for `COc1c(OC)c(O)c2c(O)c3ccc(O)c(OC)c3nc2c1OC`, over 100 µM. For the compound `CCN(CC)CCn1c2c(OC)c(O)ccc2c(=O)c2c(O)c(OC)c(OC)c(OC)c21`, the 50% inhibitory concentration (IC50) was determined as 62.2 µM. The compound `COc1c(OC)c(OC)c2c(c1O)c(=O)c1ccc(N)cc1n2C` showed an IC50 of 11.6 µM. The same measure, in the same setting: the figure for `CNc1ccc2c(=O)c3c(O)c(OC)c(OC)c(OC)c3n(C)c2c1` is 10.6 µM. On the same count and under the same terms, the figure for `COc1c(OC)c(OC)c2c(c1O)c(=O)c1ccc(O)c(OC)c1n2C` [GLYFOLINE] is 2.2 µM. The same measure, in the same setting: the figure for `COc1c(OC)c(OC)c2c(c1O)c(=O)c1cccc(OC)c1n2C` is 12.8 µM.

Staying with this experiment, now noted: hl-60.
Regarding `COc1c(OC)c(OC)c2c(c1OC)c(=O)c1ccc(O)c(OC)c1n2C`, the half-inhibitory concentration (IC50) was 91.9 µM and 23.7 µM.

By IC50 is commonly meant the concentration at which inhibition is half-maximal. A low value points to greater potency.

The values above are taken from ChEMBL document CHEMBL1125488, “Synthesis of the acridone alkaloids glyfoline and congeners. Structure-activity relationship studies of cytotoxic acridones” (J Med Chem, 1992).
